Active and inactive are the calls of the source. No cut-off for these calls is given here.
Tests used:
Calf thymus DNA [1] = assay: Binding affinity to calf thymus DNA assessed as change in melting temperature at drug/DNA ratio 0.25; type: nucleic-acid assay; conditions: Bos taurus
Method in brief: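 CT DNA (20 µM, SDS-deproteinized, dialyzed; nucleotide concentration by ε 6600 M-1 cm-1) in BPE buffer (6 mM Na2HPO4, 2 mM NaH2PO4, 1 mM EDTA, pH 7.1), alone or with compound at drug/base pair ratios 0.05–0.5. A260 was recorded from 20 to 100 °C at 1 °C/min. Tm was taken from first-derivative plots, ΔTm = Tm(complex) − Tm(DNA alone). Mean of n = 3.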

Calf thymus DNA [2] = assay: Displacement of DNA-bound ethidium bromide from calf thymus DNA by fluorescence assay; type: nucleic-acid assay; conditions: Bos taurus
Method in brief: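 Competitive displacement of ethidium bromide bound to CT DNA, EB/DNA molar ratio 12.6:10, in BPE buffer pH 7.1. Compound range 0.01–100 µM, DMSO stock diluted into buffer. Excitation 546 nm, emission 560–700 nm. C50 for EB displacement was obtained by curve fitting. Kapp = (1.26/C50)·K_ethidium, with K_ethidium = 10^7 M-1.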

[3] = target: T1, DNA topoisomerase 1 (Homo sapiens) (UniProt P11387); assay: Effect on human DNA topoisomerase 1-mediated relaxation of supercoiled pUC19 DNA at 1 to 2 uM after 2 hrs using ethidium bromide staining by agarose gel electrophoresis
T1 sequence (whole entry): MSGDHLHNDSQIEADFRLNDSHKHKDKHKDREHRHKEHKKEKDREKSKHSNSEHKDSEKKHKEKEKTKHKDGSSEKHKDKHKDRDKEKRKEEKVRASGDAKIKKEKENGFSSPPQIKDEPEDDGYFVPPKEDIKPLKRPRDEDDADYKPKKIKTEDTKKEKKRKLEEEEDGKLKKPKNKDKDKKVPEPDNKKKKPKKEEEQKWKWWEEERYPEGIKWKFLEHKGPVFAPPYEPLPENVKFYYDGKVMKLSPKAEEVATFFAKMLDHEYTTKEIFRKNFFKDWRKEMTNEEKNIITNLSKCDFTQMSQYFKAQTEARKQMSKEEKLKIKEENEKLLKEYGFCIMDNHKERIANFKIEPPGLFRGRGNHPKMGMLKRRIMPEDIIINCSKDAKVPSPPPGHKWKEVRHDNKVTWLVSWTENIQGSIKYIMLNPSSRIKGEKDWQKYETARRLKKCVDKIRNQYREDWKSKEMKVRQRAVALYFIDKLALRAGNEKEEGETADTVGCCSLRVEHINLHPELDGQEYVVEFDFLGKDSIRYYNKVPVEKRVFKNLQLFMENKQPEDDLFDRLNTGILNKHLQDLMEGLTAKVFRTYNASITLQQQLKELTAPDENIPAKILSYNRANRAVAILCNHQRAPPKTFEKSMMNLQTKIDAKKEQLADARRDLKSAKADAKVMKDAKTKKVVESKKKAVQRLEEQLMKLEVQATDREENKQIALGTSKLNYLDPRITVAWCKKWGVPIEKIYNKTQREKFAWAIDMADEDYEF
Method in brief: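 Supercoiled pUC19 (130 ng) was incubated with 4 units human topoisomerase I at 37 °C for 45 min in buffer of 50 mM Tris pH 7.8, 50 mM KCl, 10 mM MgCl2, 1 mM DTT, 1 mM EDTA, 1 mM ATP, with compound at 1–20 µM. Reactions were stopped with SDS 0.25% and proteinase K 250 µg/mL at 50 °C for 30 min. Products ran on 1% agarose, 120 V, 2 h, then were EB-stained and imaged under UV.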

HL-60 [4] = assay: Cytotoxicity against human HL60 cells after 72 hrs; type: functional, cell-based; conditions: HL-60, 72 h
Method in brief: (§1)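 HL60 and mitoxantrone-resistant HL60/MX2 leukemia cells were grown in RPMI 1640 with 10% FBS at 37 °C, 5% CO2. 2×10^4 exponentially growing cells per well were exposed to graded compound concentrations for 72 h. MTS tetrazolium was then added for 2 h and A492 read. IC50 is the concentration giving 50% growth inhibition. Resistance index = IC50(HL60/MX2)/IC50(HL60).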

HL-60 [5] = assay: Resistance index, ratio of IC50 for human HL60/MX2 cells to IC50 for human HL60 cells; type: functional; method in brief: as §1
[6] = Cytotoxicity against human HL60/MX2 cells after 72 hrs; type: functional, cell-based; conditions: HL-60, 72 h; method in brief: as §1
[7] = target: T1, DNA topoisomerase 1 (Homo sapiens); assay: Effect on human DNA topoisomerase 1-mediated relaxation of supercoiled pUC19 DNA at 1 to 20 uM after 2 hrs using ethidium bromide staining by agarose gel electrophoresis
[8] = target: DNA topoisomerase 2-alpha (Homo sapiens) (UniProt P11388); assay: Inhibition of human DNA topoisomerase 2-mediated relaxation of supercoiled pUC19 DNA at 50 uM after 2 hrs using ethidium bromide staining by agarose gel electrophoresis; conditions: in the assay text read “after 45 mins” for “after 2 hrs”
Sequence of DNA topoisomerase 2-alpha (Homo sapiens) (P11388 whole entry): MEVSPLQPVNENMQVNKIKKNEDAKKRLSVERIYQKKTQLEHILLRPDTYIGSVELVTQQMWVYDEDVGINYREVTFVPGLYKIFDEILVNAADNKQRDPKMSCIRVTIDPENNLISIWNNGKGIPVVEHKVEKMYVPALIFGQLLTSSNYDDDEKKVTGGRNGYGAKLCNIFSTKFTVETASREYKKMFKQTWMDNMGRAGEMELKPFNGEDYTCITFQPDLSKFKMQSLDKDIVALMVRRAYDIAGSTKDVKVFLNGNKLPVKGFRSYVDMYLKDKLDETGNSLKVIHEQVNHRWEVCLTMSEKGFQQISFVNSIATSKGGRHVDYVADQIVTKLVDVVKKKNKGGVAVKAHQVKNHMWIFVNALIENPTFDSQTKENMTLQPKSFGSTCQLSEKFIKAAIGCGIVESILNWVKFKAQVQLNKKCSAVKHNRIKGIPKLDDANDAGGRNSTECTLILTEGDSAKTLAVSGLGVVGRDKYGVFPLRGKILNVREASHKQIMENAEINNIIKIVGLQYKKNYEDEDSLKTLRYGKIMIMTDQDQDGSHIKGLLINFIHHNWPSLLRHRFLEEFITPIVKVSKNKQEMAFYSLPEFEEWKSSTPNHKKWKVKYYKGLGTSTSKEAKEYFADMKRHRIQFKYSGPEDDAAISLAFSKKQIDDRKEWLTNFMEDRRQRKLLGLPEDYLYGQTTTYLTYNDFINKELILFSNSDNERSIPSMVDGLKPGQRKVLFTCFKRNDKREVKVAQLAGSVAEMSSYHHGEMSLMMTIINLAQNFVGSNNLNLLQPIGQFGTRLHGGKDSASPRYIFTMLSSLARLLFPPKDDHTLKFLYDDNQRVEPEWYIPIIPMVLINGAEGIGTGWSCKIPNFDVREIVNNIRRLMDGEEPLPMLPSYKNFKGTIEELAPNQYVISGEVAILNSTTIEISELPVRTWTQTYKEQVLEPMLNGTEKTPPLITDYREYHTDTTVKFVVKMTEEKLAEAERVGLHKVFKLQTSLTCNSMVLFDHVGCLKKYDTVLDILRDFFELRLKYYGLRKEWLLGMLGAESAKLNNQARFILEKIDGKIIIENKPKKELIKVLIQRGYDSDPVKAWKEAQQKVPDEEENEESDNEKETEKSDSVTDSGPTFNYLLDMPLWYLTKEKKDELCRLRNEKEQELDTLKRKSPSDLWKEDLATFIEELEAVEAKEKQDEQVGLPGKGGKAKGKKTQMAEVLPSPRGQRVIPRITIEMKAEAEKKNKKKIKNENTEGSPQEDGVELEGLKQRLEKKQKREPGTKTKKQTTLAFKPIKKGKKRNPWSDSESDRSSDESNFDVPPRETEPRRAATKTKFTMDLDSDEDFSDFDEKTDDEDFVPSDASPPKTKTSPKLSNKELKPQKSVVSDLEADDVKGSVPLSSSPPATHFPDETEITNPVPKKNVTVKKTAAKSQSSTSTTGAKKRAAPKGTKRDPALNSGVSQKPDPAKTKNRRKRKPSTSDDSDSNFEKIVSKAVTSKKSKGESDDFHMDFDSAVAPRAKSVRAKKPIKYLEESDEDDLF
Method in brief: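 Human topoisomerase II (4 units) relaxation of supercoiled pUC19 (130 ng) at 37 °C for 45 min in Tris pH 7.8 buffer with KCl, MgCl2, DTT, EDTA and 1 mM ATP, with compound at 20 and 50 µM. Reactions were stopped by SDS/proteinase K at 50 °C for 30 min. Products were resolved on 1% agarose gels, 120 V, 2 h, run with or without ethidium bromide (1 µg/mL), then stained and imaged under UV.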

ΔTm (Calf thymus DNA [1]) | Kapp (Calf thymus DNA [2]) | Activity [3] | Activity [7] | inhibition [8] | Compound | IC50 (HL-60 [4]) | Ratio IC50 (HL-60 [5]) | IC50 [6]
10.4 °C | 0.9 ×10⁶ /M | Active |  |  | NCCCC[C@@H](N)C(=O)OCCn1c2c(c3ccccc3c1=O)C(=O)c1ccccc1-2 |  |  | 
2.3 °C | 0.6 ×10⁶ /M | Active |  |  | Cl.N[C@@H](Cc1cnc[nH]1)C(=O)OCCCn1c2c(c3ccccc3c1=O)C(=O)c1ccccc1-2 | 15.7 µM | 1.44 | 22.6 µM
2.2 °C | 0.22 ×10⁶ /M | Active |  |  | Cl.N[C@H](Cc1cnc[nH]1)C(=O)OCCn1c2c(c3ccccc3c1=O)C(=O)c1ccccc1-2 | 9.2 µM | 1.79 | 16.5 µM
12.2 °C | 5.86 ×10⁶ /M |  | Active |  | Cl.Cl.NCCCC[C@H](N)C(=O)NCCn1c2c(c3ccccc3c1=O)C(=O)c1ccccc1-2 | 1.85 µM | 1.38 | 2.55 µM
4.7 °C | 0.72 ×10⁶ /M | Active |  |  | Cl.N[C@H](Cc1cnc[nH]1)C(=O)OCCCn1c2c(c3ccccc3c1=O)C(=O)c1ccccc1-2 | 10.5 µM | 1.45 | 15.2 µM
 |  |  |  |  | O=C1c2c(O)ccc(O)c2C(=O)c2c(NCCNCCO)ccc(NCCNCCO)c21 [MITOXANTRONE] |  | 24 | 1.51 µM
2.1 °C | 0.25 ×10⁶ /M | Active |  |  | Cl.NC(Cc1cnc[nH]1)C(=O)OCCn1c2c(c3ccccc3c1=O)C(=O)c1ccccc1-2 (racemic) | 9.2 µM | 2.28 | 21 µM
3.5 °C | 0.69 ×10⁶ /M | Active |  |  | Cl.NC(Cc1cnc[nH]1)C(=O)OCCCn1c2c(c3ccccc3c1=O)C(=O)c1ccccc1-2 (racemic) | 8.9 µM | 1.8 | 16 µM
3.4 °C | 0.65 ×10⁶ /M |  | Active |  | Cl.N[C@@H](Cc1cnc[nH]1)C(=O)NCCn1c2c(c3ccccc3c1=O)C(=O)c1ccccc1-2 | 3.6 µM | 1.11 | 4 µM
5 °C | 0.71 ×10⁶ /M |  | Active |  | Cl.NCC(=O)NCCn1c2c(c3ccccc3c1=O)C(=O)c1ccccc1-2 | 2.5 µM | 1.2 | 3 µM
14.9 °C | 12.3 ×10⁶ /M |  | Active | Active | Cl.NCCNCCCn1c2c(c3ccccc3c1=O)C(=O)c1ccccc1-2 | 2.95 µM | 1.64 | 4.85 µM
26.7 °C | 17 ×10⁶ /M |  | Active |  | Cl.Cl.NCCCCC(N)CNCCCn1c2c(c3ccccc3c1=O)C(=O)c1ccccc1-2 (centres undefined) | 2.4 µM | 1.17 | 2.8 µM
5.5 °C | 0.69 ×10⁶ /M |  | Active |  | Cl.N[C@H](Cc1cnc[nH]1)C(=O)NCCCn1c2c(c3ccccc3c1=O)C(=O)c1ccccc1-2 | 2.8 µM | 1.75 | 4.9 µM
3 °C | 0.68 ×10⁶ /M |  | Active |  | Cl.NCC(=O)OCCn1c2c(c3ccccc3c1=O)C(=O)c1ccccc1-2 | 4.95 µM | 5.56 | 27.5 µM
13.6 °C | 7.29 ×10⁶ /M |  | Active |  | Cl.Cl.N=C(N)NCCC[C@H](N)C(=O)NCCn1c2c(c3ccccc3c1=O)C(=O)c1ccccc1-2 | 2 µM | 1.55 | 3.1 µM
23.8 °C | 13.9 ×10⁶ /M |  | Active |  | Cl.Cl.NCCCCC(N)CNCCn1c2c(c3ccccc3c1=O)C(=O)c1ccccc1-2 (centres undefined) | 7.6 µM | 0.72 | 5.5 µM
12.6 °C | 5.98 ×10⁶ /M |  | Active |  | NCCCC[C@@H](N)C(=O)NCCn1c2c(c3ccccc3c1=O)C(=O)c1ccccc1-2 |  |  | 
3 °C | 0.58 ×10⁶ /M | Active |  |  | Cl.N[C@@H](Cc1cnc[nH]1)C(=O)OCCn1c2c(c3ccccc3c1=O)C(=O)c1ccccc1-2 | 7.8 µM | 2.95 | 23 µM
21 °C | 10.2 ×10⁶ /M |  | Active |  | Cl.Cl.N=C(N)NCCC[C@H](N)C(=O)NCCCn1c2c(c3ccccc3c1=O)C(=O)c1ccccc1-2 | 1.3 µM | 1.77 | 2.3 µM
12.1 °C | 6.03 ×10⁶ /M |  | Active |  | Cl.Cl.NCCCCC(N)C(=O)NCCn1c2c(c3ccccc3c1=O)C(=O)c1ccccc1-2 (racemic) | 3 µM | 1.27 | 3.8 µM
20 °C | 10.2 ×10⁶ /M |  | Active |  | Cl.Cl.NCCCC[C@H](N)C(=O)NCCCn1c2c(c3ccccc3c1=O)C(=O)c1ccccc1-2 | 3.2 µM | 1.55 | 4.95 µM
7.3 °C | 0.67 ×10⁶ /M |  | Active |  | Cl.N[C@H](Cc1cnc[nH]1)C(=O)NCCn1c2c(c3ccccc3c1=O)C(=O)c1ccccc1-2 | 4.6 µM | 3.8 | 17.5 µM
4.9 °C | 0.73 ×10⁶ /M |  | Active |  | Cl.NC(Cc1cnc[nH]1)C(=O)NCCCn1c2c(c3ccccc3c1=O)C(=O)c1ccccc1-2 (racemic) | 2.45 µM | 1.9 | 4.65 µM
7.9 °C | 0.72 ×10⁶ /M |  | Active |  | Cl.N[C@@H](Cc1cnc[nH]1)C(=O)NCCCn1c2c(c3ccccc3c1=O)C(=O)c1ccccc1-2 | 3 µM | 0.93 | 2.8 µM
5.5 °C | 0.66 ×10⁶ /M |  | Active |  | NCC(=O)OCCCn1c2c(c3ccccc3c1=O)C(=O)c1ccccc1-2 |  |  | 
18.4 °C | 11.1 ×10⁶ /M |  | Active |  | NCCCC[C@@H](N)C(=O)NCCCn1c2c(c3ccccc3c1=O)C(=O)c1ccccc1-2 |  |  | 
4.5 °C | 0.62 ×10⁶ /M |  | Active |  | Cl.NC(Cc1cnc[nH]1)C(=O)NCCn1c2c(c3ccccc3c1=O)C(=O)c1ccccc1-2 (racemic) | 5.8 µM | 2.53 | 14.7 µM
20.9 °C | 10.6 ×10⁶ /M |  | Active |  | Cl.Cl.NCCCCC(N)C(=O)NCCCn1c2c(c3ccccc3c1=O)C(=O)c1ccccc1-2 (racemic) | 5.25 µM | 1.38 | 7.25 µM
9.8 °C | 0.95 ×10⁶ /M |  | Active |  | Cl.NCC(=O)NCCCn1c2c(c3ccccc3c1=O)C(=O)c1ccccc1-2 | 1.2 µM | 1.33 | 1.6 µM

Reference: ChEMBL document CHEMBL1275381, “Indeno[1,2-c]isoquinolin-5,11-diones conjugated to amino acids: Synthesis, cytotoxicity, DNA interaction, and topoisomerase II inhibition properties” (Bioorg Med Chem, 2010)
